According to ChEMBL document CHEMBL1152649, “Synthesis, cytotoxicity and human telomerase inhibition activities of a series of 1,2-heteroannelated anthraquinones and anthra[1,2-d]imidazole-6,11-dione homologues” (2009):
Calls of active or inactive are those of the source. The rule behind the calls is not given here.

Experiments:
SNB-75 = test: Antiproliferative activity against human SNB75 cells assessed as cell growth at 10 uM; type: functional; conditions: read-out: Activity
Outline: (§1)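 NCI 60 cell line panel, single dose (10^-5 M), run per the Developmental Therapeutics Program protocol (one dose mean graph). Each result is the growth percentage of treated cells relative to untreated control cells.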

TK-10 = test: Antiproliferative activity against human TK10 cells assessed as cell growth at 10 uM; type: functional; conditions: read-out: Activity; outline: as §1
A549 = test: Antiproliferative activity against human A549 cells assessed as cell growth at 10 uM; type: functional; conditions: read-out: Activity
Outline: (§2)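 NCI 60 cell line panel, single-dose screen (10^-5 M) run by the developmental therapeutics program protocol. Results are given as growth percent of treated cells relative to untreated control cells for each line.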

CAKI-1 = test: Antiproliferative activity against human Caki1 cells assessed as cell growth at 10 uM; type: functional; conditions: read-out: Activity; outline: as §2
OVCAR-5 = test: Antiproliferative activity against human OVCAR5 cells assessed as cell growth at 10 uM; type: functional; conditions: read-out: Activity; outline: as §2
HCC 2998 = test: Antiproliferative activity against human HCC2998 cells assessed as cell growth at 10 uM; type: functional; conditions: read-out: Activity; outline: as §2
MCF7 = test: Antiproliferative activity against human MCF7 cells assessed as cell growth at 10 uM; type: functional; conditions: read-out: Activity; outline: as §2
U-251 = test: Antiproliferative activity against human U251 cells assessed as cell growth at 10 uM; type: functional; conditions: read-out: Activity; outline: as §1
EKVX = test: Antiproliferative activity against human EKVX cells assessed as cell growth at 10 uM; type: functional; conditions: read-out: Activity; outline: as §2
NCI-H460 = test: Antiproliferative activity against human NCI-H460 cells assessed as cell growth at 10 uM; type: functional; conditions: read-out: Activity; outline: as §2
KM12 = test: Antiproliferative activity against human KM12 cells assessed as cell growth at 10 uM; type: functional; conditions: read-out: Activity; outline: as §2
HCT-116 = test: Antiproliferative activity against human HCT116 cells assessed as cell growth at 10 uM; type: functional; conditions: read-out: Activity; outline: as §2
M14 = test: Antiproliferative activity against human M14 cells assessed as cell growth at 10 uM; type: functional; conditions: read-out: Activity; outline: as §2
DU-145 = test: Antiproliferative activity against human DU145 cells assessed as cell growth at 10 uM; type: functional; conditions: read-out: Activity; outline: as §2
MOLT-4 = test: Antiproliferative activity against human MOLT4 cells assessed as cell growth at 10 uM; type: functional; conditions: read-out: Activity; outline: as §2
[1] = target: Telomerase reverse transcriptase (Homo sapiens) (UniProt O14746); test: Inhibition of TERT in human H1299 cells assessed as residual transcriptional activity at 1 uM after 24 hrs by SEAP reporter gene assay; values are per cent of control
Sequence of Telomerase reverse transcriptase (Homo sapiens) (O14746 whole entry): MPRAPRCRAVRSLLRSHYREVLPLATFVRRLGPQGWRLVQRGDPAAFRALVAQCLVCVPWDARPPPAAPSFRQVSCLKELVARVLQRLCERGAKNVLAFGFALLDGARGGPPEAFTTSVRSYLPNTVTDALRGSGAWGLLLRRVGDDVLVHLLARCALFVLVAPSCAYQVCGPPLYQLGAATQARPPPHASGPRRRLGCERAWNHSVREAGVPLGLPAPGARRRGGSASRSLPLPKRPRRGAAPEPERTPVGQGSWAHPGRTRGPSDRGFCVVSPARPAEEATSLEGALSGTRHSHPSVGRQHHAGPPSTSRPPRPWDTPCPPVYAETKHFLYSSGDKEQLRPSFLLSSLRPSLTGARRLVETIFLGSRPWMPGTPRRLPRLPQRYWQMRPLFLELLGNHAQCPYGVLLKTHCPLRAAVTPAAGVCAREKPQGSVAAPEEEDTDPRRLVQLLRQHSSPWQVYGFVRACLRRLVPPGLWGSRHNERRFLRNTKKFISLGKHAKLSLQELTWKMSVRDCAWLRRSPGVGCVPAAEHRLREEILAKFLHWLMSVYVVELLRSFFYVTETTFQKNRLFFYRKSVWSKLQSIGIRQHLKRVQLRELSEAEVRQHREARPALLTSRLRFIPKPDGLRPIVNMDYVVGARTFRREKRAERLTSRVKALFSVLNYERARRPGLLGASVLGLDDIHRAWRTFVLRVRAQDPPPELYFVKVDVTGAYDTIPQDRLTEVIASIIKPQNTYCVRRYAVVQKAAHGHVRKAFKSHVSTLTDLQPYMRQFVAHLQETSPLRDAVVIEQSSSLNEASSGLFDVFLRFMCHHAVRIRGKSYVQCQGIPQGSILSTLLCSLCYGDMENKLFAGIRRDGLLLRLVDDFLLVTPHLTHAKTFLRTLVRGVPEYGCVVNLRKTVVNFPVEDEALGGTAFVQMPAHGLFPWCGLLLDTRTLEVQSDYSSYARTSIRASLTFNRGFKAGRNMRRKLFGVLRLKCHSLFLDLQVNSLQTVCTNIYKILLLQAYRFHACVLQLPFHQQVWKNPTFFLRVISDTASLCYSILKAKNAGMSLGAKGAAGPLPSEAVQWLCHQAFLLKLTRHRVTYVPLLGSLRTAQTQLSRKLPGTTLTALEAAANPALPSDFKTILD

NCI-H23 = test: Antiproliferative activity against human NCI-H23 cells assessed as cell growth at 10 uM; type: functional; conditions: read-out: Activity; outline: as §2
SK-MEL-5 = test: Antiproliferative activity against human SK-MEL-5 cells assessed as cell growth at 10 uM; type: functional; conditions: read-out: Activity; outline: as §2
OVCAR-8 = test: Antiproliferative activity against human OVCAR8 cells assessed as cell growth at 10 uM; type: functional; conditions: read-out: Activity; outline: as §2
ACHN = test: Antiproliferative activity against human ACHN cells assessed as cell growth at 10 uM; type: functional; conditions: read-out: Activity; outline: as §2
HT-29 = test: Antiproliferative activity against human HT-29 cells assessed as cell growth at 10 uM; type: functional; conditions: read-out: Activity; outline: as §2
OVCAR-3 = test: Antiproliferative activity against human OVCAR-3 cells assessed as cell growth at 10 uM; type: functional; conditions: read-out: Activity; outline: as §2
[2] = Cytotoxicity against human H1299 cells at 100 uM after 48 hrs by MTT assay; type: functional; conditions: NCI-H1299, 48 h
Outline: (§3)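 H1299 non-small cell lung cancer cells were grown in RPMI 1640 with 10% FBS, penicillin and streptomycin at 37 °C under 5% CO2. About 2 × 10³ cells per well were seeded and left 24 h. Compounds were dissolved fresh in DMSO, diluted into complete medium and applied for 48 h. MTT was then added for 4 h at 37 °C, followed by lysis buffer (20% SDS, 50% DMF) for 16 h, and absorbance was read at 550 nm.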

COLO 205 = test: Antiproliferative activity against human COLO205 cells assessed as cell growth at 10 uM; type: functional; conditions: read-out: Activity; outline: as §2
PC-3 = test: Antiproliferative activity against human PC3 cells assessed as cell growth at 10 uM; type: functional; conditions: read-out: Activity; outline: as §2
UACC-62 = test: Antiproliferative activity against human UACC62 cells assessed as cell growth at 10 uM; type: functional; conditions: read-out: Activity; outline: as §1
SK-MEL-28 = test: Antiproliferative activity against human SK-MEL-28 cells assessed as cell growth at 10 uM; type: functional; conditions: read-out: Activity; outline: as §2
SF-268 = test: Antiproliferative activity against human SF268 cells assessed as cell growth at 10 uM; type: functional; conditions: read-out: Activity; outline: as §2
NCI-H522 = test: Antiproliferative activity against human NCI-H522 cells assessed as cell growth at 10 uM; type: functional; conditions: read-out: Activity; outline: as §2
OVCAR-4 = test: Antiproliferative activity against human OVCAR4 cells assessed as cell growth at 10 uM; type: functional; conditions: read-out: Activity; outline: as §2
MDA-MB-231 = test: Antiproliferative activity against human MDA-MB-231 cells assessed as cell growth at 10 uM; type: functional; conditions: read-out: Activity; outline: as §2
SF-295 = test: Antiproliferative activity against human SF295 cells assessed as cell growth at 10 uM; type: functional; conditions: read-out: Activity; outline: as §2
SK-OV-3 = test: Antiproliferative activity against human SKOV3 cells assessed as cell growth at 10 uM; type: functional; conditions: read-out: Activity; outline: as §2
[3] = Cytotoxicity against human H1299 cells at 10 uM after 48 hrs by MTT assay; type: functional; conditions: NCI-H1299, 48 h; outline: as §3
[4] = target: Telomerase reverse transcriptase (Homo sapiens) (UniProt O14746); test: Inhibition of telomerase in human H1299 cells up to 100 uM by TRAP assay; type: cell-based
Outline: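 PCR-based telomeric repeat amplification protocol (TRAP). The telomerase source was total lysate of H1299 lung cancer cells, with protein measured against BSA standards. Controls were extract without inhibitor and RNase A-treated extract.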

UO-31 = test: Antiproliferative activity against human UO31 cells assessed as cell growth at 10 uM; type: functional; conditions: read-out: Activity; outline: as §1
CCRF-CEM = test: Antiproliferative activity against human CCRF-CEM cells assessed as cell growth at 10 uM; type: functional; conditions: read-out: Activity; outline: as §2
UACC-257 = test: Antiproliferative activity against human UACC257 cells assessed as cell growth at 10 uM; type: functional; conditions: read-out: Activity; outline: as §1
786-0 = test: Antiproliferative activity against human 786-0 cells assessed as cell growth at 10 uM; type: functional; conditions: read-out: Activity; outline: as §2
NCI/ADR-RES = test: Antiproliferative activity against human NCI/ADR-RES cells assessed as cell growth at 10 uM; type: functional; conditions: read-out: Activity; outline: as §2
NCI-H322M = test: Antiproliferative activity against human NCI-H322M cells assessed as cell growth at 10 uM; type: functional; conditions: read-out: Activity; outline: as §2
[5] = target: Telomerase reverse transcriptase (Homo sapiens) (UniProt O14746); test: Inhibition of TERT in human H1299 cells assessed as residual transcriptional activity at 10 uM after 24 hrs by SEAP reporter gene assay; values are per cent of control
[6] = Antiproliferative activity against human Hs 578T cells assessed as cell growth at 10 uM; type: functional; conditions: read-out: Activity; outline: as §2
[7] = Antiproliferative activity against human RPMI8266 cells assessed as cell growth at 10 uM; type: functional; conditions: read-out: Activity; outline: as §2
T47D = test: Antiproliferative activity against human T47D cells assessed as cell growth at 10 uM; type: functional; conditions: read-out: Activity; outline: as §1
SK-MEL-2 = test: Antiproliferative activity against human SK-MEL-2 cells assessed as cell growth at 10 uM; type: functional; conditions: read-out: Activity; outline: as §2

CN(C)c1ccc(-c2nc3ccc4c(c3[nH]2)C(=O)c2ccccc2C4=O)cc1
growth at 10 µM (SNB-75): 93.1% | growth at 10 µM (TK-10): 116% | growth at 10 µM (A549): 113% | growth at 10 µM (CAKI-1): 108% | growth at 10 µM (OVCAR-5): 117% | growth at 10 µM (HCC 2998): 109% | growth at 10 µM (MCF7): 67.4% | growth at 10 µM (U-251): 102% | growth at 10 µM (EKVX): 91.9% | growth at 10 µM (NCI-H460): 101% | growth at 10 µM (KM12): 98% | growth at 10 µM (HCT-116): 100% | growth at 10 µM (M14): 113% | growth at 10 µM (DU-145): 99.9% | growth at 10 µM (MOLT-4): 101% | residual activity [1]: 92% | growth at 10 µM (NCI-H23): 93.8% | growth at 10 µM (SK-MEL-5): 93.8% | growth at 10 µM (OVCAR-8): 111% | growth at 10 µM (ACHN): 96.2% | growth at 10 µM (HT-29): 105% | growth at 10 µM (OVCAR-3): 111% | viability at 100 µM [2]: 22% | growth at 10 µM (COLO 205): 208% | growth at 10 µM (PC-3): 82.4% | growth at 10 µM (UACC-62): 85.8% | growth at 10 µM (SK-MEL-28): 96.8% | growth at 10 µM (SF-268): 95.4% | growth at 10 µM (NCI-H522): 87.1% | growth at 10 µM (OVCAR-4): 98.3% | growth at 10 µM (MDA-MB-231): 94.4% | growth at 10 µM (SF-295): 159% | growth at 10 µM (SK-OV-3): 202% | viability at 10 µM [3]: 62% | inhibition [4]: inactive | growth at 10 µM (UO-31): 75.5% | growth at 10 µM (CCRF-CEM): 63.9% | growth at 10 µM (UACC-257): 103% | growth at 10 µM (786-0): 109% | growth at 10 µM (NCI/ADR-RES): 108% | growth at 10 µM (NCI-H322M): 94.8% | residual activity [5]: 73% | growth at 10 µM [6]: 109% | growth at 10 µM [7]: 78.4% | growth at 10 µM (T47D): 119% | growth at 10 µM (SK-MEL-2): 73.2%
